Reference: ChEMBL document CHEMBL3612023, “Synthesis and in vitro characterization of novel fluorinated derivatives of the TSPO 18 kDa ligand SSR180575” (Eur J Med Chem, 2015)

Tests used:
[1] = n-octanol/buffer partition coefficient, log D of the compound at pH 7.4 by HPLC method; assay type: physicochemical
[2] = Biotransformation in CD1 mouse liver microsomes at 5 uM measured at 20 mins by HPLC/ESI-MS/MS analysis; assay type: ADME; settings: read-out: Drug metabolism
How it was run: (§1)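 Hepatic microsomes (male CD1 mouse, male Sprague-Dawley rat, or pooled human) at 1 mg/mL protein with 1 mg/mL BSA; substrate 5 µM. Reference sample held 0 min without cofactor; test sample run 20 min with 1 mM NADPH. Reaction quenched with 1 volume ACN, proteins spun out, supernatant analysed by HPLC/ESI-MS/MS in positive SIR. % biotransformation = (1 − area B/area A) × 100.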

[3] = Biotransformation in Sprague-Dawley rat liver microsomes at 5 uM measured at 20 mins by HPLC/ESI-MS/MS analysis; assay type: ADME; settings: read-out: Drug metabolism; how it was run: as §1
[4] = Biotransformation in human liver microsomes at 5 uM measured at 20 mins by HPLC/ESI-MS/MS analysis; assay type: ADME; settings: read-out: Drug metabolism; how it was run: as §1

Compound: COc1ccc(-n2nc(CC(=O)N(C)C)c3c4ccc(Cl)cc4n(C)c3c2=O)cc1
- logD [1]: 3.01
- metabolised at 20 min, 5 µM [2]: 22%
- metabolised at 20 min, 5 µM [3]: 4%
- metabolised at 20 min, 5 µM [4]: 22%

Compound: CN(C)C(=O)Cc1nn(-c2ccc(OCCF)cc2)c(=O)c2c1c1ccc(Cl)cc1n2C
- logD [1]: 3.12
- metabolised at 20 min, 5 µM [2]: 0%
- metabolised at 20 min, 5 µM [3]: 2%
- metabolised at 20 min, 5 µM [4]: 0%

Compound: CN(C)C(=O)Cc1nn(-c2ccc(OCCCF)cc2)c(=O)c2c1c1ccc(Cl)cc1n2C
- logD [1]: 3.48
- metabolised at 20 min, 5 µM [2]: 4%
- metabolised at 20 min, 5 µM [3]: 3%
- metabolised at 20 min, 5 µM [4]: 4%

Compound: CN(C)C(=O)Cc1nn(-c2ccc(OCCCCF)cc2)c(=O)c2c1c1ccc(Cl)cc1n2C
- logD [1]: 3.75
- metabolised at 20 min, 5 µM [2]: 1%
- metabolised at 20 min, 5 µM [3]: 13%
- metabolised at 20 min, 5 µM [4]: 16%

Compound: CN(C)C(=O)Cc1nn(-c2ccc(OC/C=C/CF)cc2)c(=O)c2c1c1ccc(Cl)cc1n2C
- logD [1]: 3.62
- metabolised at 20 min, 5 µM [2]: 53%
- metabolised at 20 min, 5 µM [3]: 41%
- metabolised at 20 min, 5 µM [4]: 76%

Compound: CN(C)C(=O)Cc1nn(-c2ccc(OCC#CCF)cc2)c(=O)c2c1c1ccc(Cl)cc1n2C
- logD [1]: 3.54
- metabolised at 20 min, 5 µM [2]: 42%
- metabolised at 20 min, 5 µM [3]: 25%
- metabolised at 20 min, 5 µM [4]: 47%

Compound: CN(C)C(=O)Cc1nn(-c2ccc(OCCOCCF)cc2)c(=O)c2c1c1ccc(Cl)cc1n2C
- logD [1]: 3.11
- metabolised at 20 min, 5 µM [2]: 17%
- metabolised at 20 min, 5 µM [3]: 11%
- metabolised at 20 min, 5 µM [4]: 17%

Compound: CN(C)C(=O)Cc1nn(-c2ccc(OCCOCCOCCF)cc2)c(=O)c2c1c1ccc(Cl)cc1n2C
- logD [1]: 3.08
- metabolised at 20 min, 5 µM [2]: 69%
- metabolised at 20 min, 5 µM [3]: 52%
- metabolised at 20 min, 5 µM [4]: 81%

Compound: CN(C)C(=O)Cc1nn(-c2ccccc2)c(=O)c2c1c1ccc(Cl)cc1n2CCF
- logD [1]: 3.09
- metabolised at 20 min, 5 µM [2]: 5%
- metabolised at 20 min, 5 µM [3]: 14%
- metabolised at 20 min, 5 µM [4]: 19%

Compound: CN(C)C(=O)Cc1nn(-c2ccccc2)c(=O)c2c1c1ccc(Cl)cc1n2CCCF
- logD [1]: 3.38

Compound: CN(C)C(=O)Cc1nn(-c2ccccc2)c(=O)c2c1c1ccc(Cl)cc1n2CCCCF
- logD [1]: 3.66

Compound: CN(C)C(=O)Cc1nn(-c2ccccc2)c(=O)c2c1c1ccc(Cl)cc1n2C/C=C/CF
- logD [1]: 3.48
- metabolised at 20 min, 5 µM [2]: 31%
- metabolised at 20 min, 5 µM [3]: 44%
- metabolised at 20 min, 5 µM [4]: 38%

Compound: CN(C)C(=O)Cc1nn(-c2ccccc2)c(=O)c2c1c1ccc(Cl)cc1n2CC#CCF
- logD [1]: 3.44
- metabolised at 20 min, 5 µM [2]: 39%
- metabolised at 20 min, 5 µM [3]: 26%
- metabolised at 20 min, 5 µM [4]: 30%

Compound: CN(C)C(=O)Cc1nn(-c2ccccc2)c(=O)c2c1c1ccc(Cl)cc1n2CCOCCF
- logD [1]: 3.2

Compound: CN(C)C(=O)Cc1nn(-c2ccccc2)c(=O)c2c1c1ccc(Cl)cc1n2CCOCCOCCF
- logD [1]: 3.19

Compound: CN(C)C(=O)Cc1nn(-c2ccccc2)c(=O)c2c1c1ccc(Cl)cc1n2C
- logD [1]: 2.97
- metabolised at 20 min, 5 µM [2]: 21%
- metabolised at 20 min, 5 µM [3]: 14%
- metabolised at 20 min, 5 µM [4]: 10%
